# Reference: ChEMBL document CHEMBL4190353, “Synthesis, structure-activity relationships and preliminary mechanism of action of novel water-soluble 4-quinolone-3-carboxamides as antiproliferative agents” (Eur J Med Chem, 2017)
# Active and inactive are the calls of the source. The calls are words filed in the database; no cut-off is given here.
# Experiments:
# [1] = system: HCT-116; assay: Induction of apoptosis in Bax-/- human HCT116 cells assessed as early apoptotic cells level pre-incubated with 20 uM pan-caspase inhibitor Z-VAD-FMK for 5 hrs followed by compound addition and further incubated for 48 hrs by Annexin V-FITC/PI staining based cytometry (reference value: 6.8%); assay type: functional; design: scale not given: the % may be the effect or the level left
# [2] = system: HCT-116; assay: Induction of apoptosis in human HCT116 cells assessed as increase in cleaved PARP level at 4 uM incubated for 24 hrs by Western blot method; assay type: functional, cell-based
# Outline: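 Lysates were made in SDS buffer (2% SDS, 50 mM Tris-HCl pH 6.8) and quantified by BCA. Equal protein was run on 10% SDS-PAGE and transferred to PVDF. Membranes were blocked in 5% milk, probed overnight at 4 °C for cleaved PARP (1:1000) with GAPDH (1:5000), and detected with HRP secondary antibody and ECL.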
# [3] = system: HCT-116; assay: Induction of apoptosis in Bax-/- human HCT116 cells assessed as necrotic cells level pre-incubated with 20 uM pan-caspase inhibitor Z-VAD-FMK for 5 hrs followed by compound addition and further incubated for 48 hrs by Annexin V-FITC/PI staining based cytometry (reference value: 0.2%); assay type: functional; design: scale not given: the % may be the effect or the level left
# [4] = Solubility in water; assay type: physicochemical
# [5] = system: HCT-116; assay: Induction of apoptosis in human HCT116 cells assessed as increase in cleaved PARP level pre-treated with 7.5 mM GSH for 6 hrs followed by 4 to 8 uM compound addition and further incubated for 24 hrs by Western blot method; assay type: functional, cell-based
# [6] = system: HCT-116; assay: Induction of apoptosis in human HCT116 cells assessed as necrotic cells level at 2 uM incubated for 24 hrs by Annexin V-FITC/PI staining based cytometry (reference value: 1.6%); assay type: functional
# [7] = system: HCT-116; assay: Induction of apoptosis in Bax-/- human HCT116 cells assessed as necrotic cells level incubated for 48 hrs by Annexin V-FITC/PI staining based cytometry (reference value: 0.2%); assay type: functional
# Outline: (§1)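 Cells were plated at 5×10^5 per well and treated once 80% confluent. After trypsinisation and two washes in ice-cold PBS (pH 7.4), cells were stained with Annexin V-FITC and PI for 15 min at room temperature in the dark. Analysis was by flow cytometry. The legend gives vehicle or 4 µM for the p53-/- and Bax-/- lines.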
# [8] = system: PC-3; assay: Cytotoxicity against human PC3 cells assessed as reduction in cell viability incubated for 24 hrs by MTT assay; assay type: functional, cell-based; conditions: PC-3, 24 h
# Outline: (§2)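 Cells were kept in McCoy's 5A with 10% fetal bovine serum, streptomycin and 100 units·mL⁻¹ penicillin at 37 °C under 5% CO₂/95% air. Viability was read by MTT optical density. IC50 is the concentration that lowers optical density by 50% relative to untreated cells. Values are means with SD of at least three independent determinations.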
# [9] = system: HCT-116; assay: Induction of apoptosis in human HCT116 cells assessed as late apoptotic cells level pre-incubated with 20 uM pan-caspase inhibitor Z-VAD-FMK for 5 hrs followed by compound addition and further incubated for 48 hrs by Annexin V-FITC/PI staining based cytometry (reference value: 0.0%); assay type: functional; design: scale not given: the % may be the effect or the level left
# [10] = system: HepG2; assay: Cytotoxicity against human HepG2 cells assessed as reduction in cell viability incubated for 24 hrs by MTT assay; assay type: functional, cell-based; conditions: HepG2, 24 h; outline: as §2
# [11] = system: HCT-116; assay: Induction of apoptosis in Bax-/- human HCT116 cells assessed as viable cells level incubated for 48 hrs by Annexin V-FITC/PI staining based cytometry (reference value: 92.9%); assay type: functional; outline: as §1
# [12] = system: HCT-116; assay: Induction of apoptosis in human HCT116 cells assessed as G1 phase cells level at 4 uM incubated for 24 hrs by […]PI staining based cytometry (reference value: 65.2%); assay type: functional
# Outline: (§3)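 Cells were treated for 24 h, then fixed in 75% ethanol at -20 °C overnight. RNA was digested with 0.2 mg/mL RNase A for 30 min at 37 °C. Cells were stained with 50 µg/mL PI for 30 min in the dark, and DNA content was read by flow cytometry.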
# [13] = system: HCT-116; assay: Induction of apoptosis in Bax-/- human HCT116 cells assessed as late apoptotic cells level incubated for 48 hrs by Annexin V-FITC/PI staining based cytometry (reference value: 0.1%); assay type: functional; outline: as §1
# [14] = system: HCT-116; assay: Induction of apoptosis in human HCT116 cells assessed as G1 phase cells level at 2 uM incubated for 24 hrs by […]PI staining based cytometry (reference value: 65.2%); assay type: functional; outline: as §3
# [15] = system: HCT-116; assay: Induction of apoptosis in Bax-/- human HCT116 cells assessed as viable cells level at 4 uM incubated for 48 hrs by Annexin V-FITC/PI staining based cytometry (reference value: 95.2%); assay type: functional; outline: as §1
# [16] = system: HCT-116; assay: Induction of apoptosis in human HCT116 cells assessed as necrotic cells level pre-incubated with 20 uM pan-caspase inhibitor Z-VAD-FMK for 5 hrs followed by compound addition and further incubated for 48 hrs by Annexin V-FITC/PI staining based cytometry (reference value: 0.2%); assay type: functional; design: scale not given: the % may be the effect or the level left
# [17] = system: HCT-116; assay: Induction of apoptosis in p53-/- human HCT116 cells assessed as necrotic cells level at 4 uM incubated for 48 hrs by Annexin V-FITC/PI staining based cytometry (reference value: 0.8%); assay type: functional
# Outline: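 HCT116 p53-/- cells (Vogelstein line) in McCoy's 5A with 10% FBS, 37 °C, 5% CO2. Seeded at 5×10^5 in 6-well plates, treated with vehicle or 4 μM at 80% confluence. After treatment, trypsinised, washed twice in ice-cold PBS pH 7.4, and stained in binding buffer with Annexin V-FITC and PI for 15 min at room temperature in the dark. Read by flow cytometry.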
# [18] = system: RKO; assay: Cytotoxicity against human RKO cells assessed as reduction in cell viability incubated for 24 hrs by MTT assay; assay type: functional, cell-based; outline: as §2
# [19] = system: HCT-116; assay: Induction of apoptosis in human HCT116 cells assessed as subG1 phase cells level at 4 uM incubated for 24 hrs by […]PI staining based cytometry (reference value: 1%); assay type: functional; outline: as §3
# [20] = system: HCT-116; assay: Induction of apoptosis in human HCT116 cells assessed as viable cells level at 4 uM incubated for 24 hrs by Annexin V-FITC/PI staining based cytometry (reference value: 96.6%); assay type: functional
# [21] = system: RKO; assay: Inhibition of colony formation of human RKO cells incubated for 24 hrs by crystal violet staining based photography; assay type: functional, cell-based
# Outline: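 Cells (HCT116, RKO, HCT116 p53-/-, HCT116 Bax-/-) seeded at 300 per well in 12-well plates for 48 h, then treated 24 h. Drug medium replaced with fresh medium; about 10 days later colonies stained 15 min with crystal violet, photographed and counted. Run in triplicate.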
# [22] = system: HeLa; assay: Cytotoxicity against human HeLa cells assessed as reduction in cell viability incubated for 24 hrs by MTT assay; assay type: functional, cell-based; outline: as §2
# [23] = system: HCT-116; assay: Induction of apoptosis in Bax-/- human HCT116 cells assessed as late apoptotic cells level pre-incubated with 20 uM pan-caspase inhibitor Z-VAD-FMK for 5 hrs followed by compound addition and further incubated for 48 hrs by Annexin V-FITC/PI staining based cytometry (reference value: 0.1%); assay type: functional; design: scale not given: the % may be the effect or the level left
# [24] = system: HCT-116; assay: Induction of apoptosis in Bax-/- human HCT116 cells assessed as necrotic cells level at 4 uM incubated for 48 hrs by Annexin V-FITC/PI staining based cytometry (reference value: 0.3%); assay type: functional; outline: as §1
# [25] = system: HCT-116; assay: Induction of apoptosis in human HCT116 cells assessed as late apoptotic cells level at 2 uM incubated for 24 hrs by Annexin V-FITC/PI staining based cytometry (reference value: 0.5%); assay type: functional
smiles,measurement,setting,value
CCN(CC)CCCNC(=O)c1cn(CCCc2ccccc2)c2cc(Cl)ccc2c1=O.Cl,Activity,[1],10.2%
same,Activity,[2],Active
same,Activity,[3],1.2%
same,solubility,[4],> 10000 µg/mL
same,Activity,[5],inactive
same,Activity,[6],1%
same,Activity,[7],0.2%
same,IC50,[8],6.41 µM
same,Activity,[9],2%
same,IC50,[10],3.94 µM
same,Activity,[11],65.1%
same,Activity,[12],42.4%
same,Activity,[13],1.7%
same,Activity,[14],46.7%
same,Activity,[15],71.5%
same,Activity,[16],3.5%
same,Activity,[17],1.8%
same,IC50,[18],4.87 µM
same,Activity,[19],14.2%
same,Activity,[20],52.7%
same,inhibition,[21],Dose-dependent effect
same,IC50,[22],3.52 µM
same,Activity,[23],0.9%
same,Activity,[24],2.1%
same,Activity,[25],1.5%
